# High-throughput results from PubChem BioAssay.
# Pf Dd2 growth: P. falciparum Dd2 growth inhibitors, primary screen, SYBR Green fluorescence, single dose replicates; 94,000 compounds, 2.3% hits; 72 h; active compounds read low; activity change, % at 10 µM; in the data active = activity change below about -80%; inconclusive = no clear call, values can overlap the other calls
# GASC1 inh: inhibitors of GASC-1 (KDM4C) histone demethylase, primary screen, biochemical, single concentration HTS | Lysine-specific demethylase 4C (Homo sapiens), Q9H3R0 | GST-KDM4C 2-372, H3K9me3 peptide, LANCE TR-FRET | inhibition, % at 12.5 µM | 96,000 compounds, 0.15% hits | AID 720574, 2013;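 active = mean replicate inhibition above about 25%, with at least 55% of replicates also reaching it, limit read from the data, passing the limit was not always enough; inconclusive = only one of those two conditions met; inactive = neither condition met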
# Target sequence (Q9H3R0 2-372 limits assumed): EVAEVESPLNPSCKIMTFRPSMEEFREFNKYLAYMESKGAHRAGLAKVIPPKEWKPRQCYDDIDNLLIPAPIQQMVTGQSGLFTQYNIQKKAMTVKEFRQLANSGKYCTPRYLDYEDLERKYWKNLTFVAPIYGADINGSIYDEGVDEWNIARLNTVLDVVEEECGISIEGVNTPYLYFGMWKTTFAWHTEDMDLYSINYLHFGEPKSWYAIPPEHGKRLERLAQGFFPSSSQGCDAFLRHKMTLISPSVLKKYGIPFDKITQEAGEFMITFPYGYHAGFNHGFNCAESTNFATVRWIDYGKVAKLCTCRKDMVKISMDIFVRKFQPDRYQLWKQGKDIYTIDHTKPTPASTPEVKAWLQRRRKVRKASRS
#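 Material: GST-tagged GASC-1 (JMJD2C) catalytic fragment, aa 2-372 / Quantity: enzyme final amount 10 nM / Medium: HEPES buffer, pH 7.5, plus ascorbate / Doses: one test concentration per compound / Incubation: 30 min reaction, 60 min detection, RT / Measured by: LANCE TR-FRET / Read-out: inhibition from TR-FRET ratio decrease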
# Tcruzi prolif: T. cruzi intracellular proliferation inhibitors, primary screen, cell-based, beta-gal Tulahuen parasites, NIH3T3 host, luminescence; T. cruzi beta-gal in NIH3T3, GalScreen luminescence, 90 h; inhibition, % at 8.34 µM; 77,000 compounds, 5.9% hits;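 active = mean inhibition above about 93%, with at least 55% of replicates each passing it, limit read from the data, passing the limit was not always enough; inconclusive = only one of those two conditions holds; inactive = neither condition holds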
# IDH1 mut inh: inhibitors of IDH1 R132H reductase, primary screen, biochemical, plate reader, single point; diaphorase/resazurin fluorescence, 60 min; inhibition, % at 10 µM; Isocitrate dehydrogenase [NADP] cytoplasmic (Homo sapiens), O75874; 70,000 compounds, 0.18% hits; in the data active = inhibition above about 34%; inconclusive = no clear call, values can overlap the other calls; inactive = below about 11%;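 also: 0% = DMSO and 100% = no enzyme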
# The depositor's hits bear a star; ? = inconclusive; nt = not tested or not shown; ! = repeats disagree. An excerpt weighted towards active compounds, which were near 5.9% of everything screened.
SMILES,Pf Dd2 growth,GASC1 inh,Tcruzi prolif,IDH1 mut inh
Cc1ccc(C(C)C)c(OCC(=O)/C=C2\Sc3ccccc3N2C)c1,nt,nt,nt,-0.8
Cc1cc(C(=O)Nc2cccc3c2O[C@@H](CN(C)S(C)(=O)=O)[C@@H](C)CN([C@@H](C)CO)C3=O)n(C)n1,-8.8,0.1,61.4,nt
COc1ccc2c3c(n(C)c2c1)[C@@H](CO)N(S(=O)(=O)c1ccc(C)cc1)CC31CCN(S(=O)(=O)c2ccc(C)cc2)CC1,-84.9*,2.1,nt,nt
CCCC#Cc1ccc([C@@H]2[C@@H](CO)N(C(=O)C3CCC3)[C@H]2C#N)cc1,-35.1,-0.9,92.0,nt
COc1ccc2c3c([nH]c2c1)[C@@H](CO)N(Cc1ccccc1)CC31CCN(C(=O)c2cccnc2)CC1,-89.9*,0.1,nt,nt
C[C@@H]1CCCCO[C@H](CN(C)C(=O)Nc2ccc(C(F)(F)F)cc2)[C@@H](C)CN([C@@H](C)CO)C(=O)c2cc(NS(=O)(=O)c3ccc(Cl)cc3)ccc2O1,-83.5*,-0.4,81.3,0.0
COC(Cc1nc2ccccc2s1)C(=O)O (stereo not given),nt,nt,nt,-0.4
CC(=O)Nc1cccc(-c2nnc(SCC(=O)Nc3cccc(Cl)c3)n2C)c1,nt,nt,nt,0.2
C[C@@H]1CCCCO[C@@H](CN(C)Cc2ccc(C(=O)Nc3ccccc3N)cc2)[C@@H](C)CN([C@H](C)CO)C(=O)c2cc(NS(=O)(=O)c3ccccc3)ccc2O1,-81.5*,-1.1,nt,0.2
COc1ccc(CN(C)C[C@H]2OCCCC[C@@H](C)Oc3ccc(NC(=O)Nc4ccc(OC)cc4)cc3C(=O)N([C@@H](C)CO)C[C@@H]2C)cc1,-65.0,nt,81.1,-1.5
C[C@H]1CN([C@@H](C)CO)C(=O)c2cccc(NC(=O)Nc3ccccc3)c2O[C@H]1CN(C)C(=O)Nc1ccc2c(c1)OCO2,-16.9,0.7,20.6,3.8
CC(=O)c1ccc(NC(=O)CN(C)S(=O)(=O)c2ccc(Cl)cc2)cc1,nt,nt,nt,0.0
C[C@@H]1CCCCO[C@H](CN(C)Cc2ccc3c(c2)OCO3)[C@H](C)CN([C@H](C)CO)C(=O)c2cc(NS(=O)(=O)c3ccc(Cl)cc3)ccc2O1,-82.8*!,1.8,81.0,-0.8
COc1ccc(OC(C)C(=O)Nc2ccccc2C#N)cc1 (stereo not given),nt,nt,nt,-0.4
CCCC#Cc1ccc2c(c1)O[C@@H](CN(C)C)[C@@H](C)CN([C@H](C)CO)S2(=O)=O,-0.2,53.2*,53.7,58.7*
C[C@H](CO)N1C[C@H](C)[C@@H](CN(C)Cc2ccc(C(=O)Nc3ccccc3N)cc2)Oc2ccc(NS(=O)(=O)c3ccccc3)cc2CC1=O,-83.4*,-2.0,61.5,-0.6
Cc1ccc(S(=O)(=O)Nc2ccc3c(c2)C(=O)N([C@H](C)CO)C[C@@H](C)[C@@H](CN(C)C(=O)Nc2ccccc2)OCCCC[C@@H](C)O3)cc1,-83.0*,-0.9,-60.3,0.5
COc1ccc2c3c([nH]c2c1)[C@@H](CO)N(CC1CC1)CC31CN(C(=O)c2ccccc2)C1,-84.6*,0.2,nt,nt
Cc1ccc(Cl)cc1N(CC(=O)Nc1ccc(C(F)(F)F)cc1)S(C)(=O)=O,nt,nt,nt,2.0
CCSc1ccccc1C(=O)Nc1ccc(S(=O)(=O)Nc2ncccn2)cc1,nt,nt,nt,0.0
C/C=C/c1ccc(C2[C@@H]3CN(Cc4cccc(OC)c4)C[C@H]2N3)cc1 (stereo not given in full),-19.4,-0.3,nt,nt
Cc1ccc(S(=O)(=O)N(C)C[C@H]2OCCCC[C@@H](C)Oc3ccc(NS(=O)(=O)c4ccc(Cl)cc4)cc3C(=O)N([C@H](C)CO)C[C@@H]2C)cc1,-27.1,-2.5,76.0,nt
CC(C)NC(=O)N1[C@@H](CO)[C@@H](c2ccccc2)C12CN(Cc1ccc(F)cc1)C2,-83.7*,-2.6,nt,nt
COc1ccccc1-c1ccc2c(c1)O[C@H](CN(C)C)[C@@H](C)CN([C@H](C)CO)S2(=O)=O,-11.2,1.4,18.6,-2.3
C[C@@H]1CCCCO[C@H](CN(C)C(=O)Nc2ccc3c(c2)OCO3)[C@@H](C)CN([C@H](C)CO)C(=O)c2cc(NC(=O)Cc3ccccc3)ccc2O1,-31.9,0.8,37.9,nt
SMILES,Pf Dd2 growth,GASC1 inh,Tcruzi prolif,IDH1 mut inh
CC(C)CC#Cc1ccc2c(c1)O[C@@H](CN(C)Cc1ccc3c(c1)OCO3)[C@@H](C)CN([C@H](C)CO)S2(=O)=O,-36.1,nt,92.7,-1.5
CCc1ccccc1OCC(=O)Nc1ccc(C)cc1[N+](=O)[O-],nt,nt,nt,0.2
C[C@H]1CN([C@@H](C)CO)C(=O)c2cc(NC(=O)Cc3cn(C)c4ccccc34)ccc2O[C@H]1CN(C)S(=O)(=O)c1ccccc1,-91.1*,nt,79.5,-40.1
C[C@@H]1CN([C@H](C)CO)C(=O)c2c(c3ccccc3n2C)-c2ccccc2CO[C@H]1CN(C)S(=O)(=O)c1ccc(C(F)(F)F)cc1,-89.3*,-1.6,nt,nt
CC(C)NC(=O)Nc1cccc2c1O[C@H](CN(C)C(=O)Nc1ccc3c(c1)OCO3)[C@H](C)CN([C@@H](C)CO)C2=O,-82.8*,0.5,39.3,0.0
C[C@H]1CN([C@@H](C)CO)C(=O)c2cccc(NC(=O)CCCCCC(=O)Nc3ccccc3N)c2O[C@H]1CN(C)Cc1ccc(Cl)c(Cl)c1,-87.5*,-2.3,nt,-0.4
COc1ccc(OCc2nc3ccccc3n2Cc2ccccc2F)cc1,nt,nt,nt,0.1
CCCN(C)C[C@H]1Oc2cc(C#Cc3ccncc3)ccc2S(=O)(=O)N([C@H](C)CO)C[C@H]1C,-71.2,-1.8,nt,0.1
C[C@H](CO)N1C[C@H](C)[C@@H](CN(C)C(=O)Cc2cccnc2)Oc2cc(C#Cc3ccccc3F)ccc2S1(=O)=O,-83.6*,4.7,nt,nt
CN(C)c1ccc2c(c1)[C@H]1C[C@H](CC(=O)NCC3CC3)O[C@@H](CO)[C@H]1O2,12.3,18.8,35.1,-2.9
COc1ccc(C#Cc2ccc3c(c2)[C@H]2[C@H](CCN2Cc2ccncc2)[C@H](CO)N3)cc1,-93.8*,-0.7,nt,nt
O=S(=O)(c1ccc(-c2ccccc2)cc1)N1C[C@@H]2N[C@H](C1)C2c1ccc(-c2ccccc2)cc1 (stereo not given in full),-87.4*!,0.0,nt,nt
CCNS(=O)(=O)c1cc(-c2nnc(Nc3ccc(NC(C)=O)cc3)c3ccccc23)ccc1C,nt,nt,nt,-0.3
C[C@@H]1CN([C@H](C)CO)C(=O)c2cc(C#Cc3ccccc3)cnc2O[C@H]1CN(C)C(=O)CCN1CCCCC1,-89.8*,-0.6,55.5,-0.4
O=C(O)C(c1ccccc1)N1C(=O)/C(=C/c2ccncc2)SC1=S (stereo not given),nt,nt,nt,66.4*
C[C@H]1CN([C@@H](C)CO)C(=O)Cc2cc(NC(=O)Nc3ccccc3)ccc2O[C@@H]1CN(C)Cc1ccc2c(c1)OCO2,-32.5,3.0,47.7,-0.6
C[C@@H]1CCCCO[C@@H](CN(C)Cc2ccc(Cl)c(Cl)c2)[C@@H](C)CN([C@H](C)CO)C(=O)c2cc(NC(=O)CCCCCC(=O)Nc3ccccc3N)ccc2O1,-67.0,7.3,nt,0.4
